Results pooled from the literature.
Cell line: A549
Read-out: cell growth or viability

| Structure (SMILES) | technique | tested at | time | endpoint | result |
| --- | --- | --- | --- | --- | --- |
| Cc1cc(=O)oc2cc(OCCCCSC#N)ccc12 | SRB | – | – | GI50 | 5 µM |
| NCCC(=O)Nc1ccccc1/N=c1\cc(-c2ccc3nc(N)oc3c2)oc2ccc(O)cc12 | CCK-8 | 1 µM | – | inhibition | 13.9% |
| COc1cccc2c1C(=O)c1c(O)c3c(c(O)c1C2=O)C[C@@](O)(C(=O)CO)C[C@@H]3O[C@H]1C[C@H](N)[C@H](O)[C@H](C)O1 | MTT | – | – | IC50 | 0.307 µM |
| COc1ccc(NC(=O)Nc2cccc(-c3cn(Cc4ccc(Cl)cc4)nn3)c2)cc1 | CCK-8 | 50 µM | 72 h | viability | 270% |
| CCCCCCCCCCCCCCCCCCOc1ccc(CC(=O)OCC[N+](CC)(CC)CC)cc1 | SRB | 10 µM | – | inhibition | 21.2% |
| CCCCCC(=O)Nc1ccc(-c2ccc3ncn(CC4CC4)c(=O)c3c2)cn1 | CCK-8 | – | 72 h | IC50 | 0.25 µM |
| O=C(Nc1ccc(Cl)cc1)Nc1ccc(-c2cn(Cc3cccc(Cl)c3)nn2)cc1 | CCK-8 | 20 µM | 72 h | viability | 64.6% |
| NCC(=O)Nc1ccccc1/N=c1\cc(-c2ccc3c(c2)OCO3)oc2ccccc12 | CCK-8 | 1 µM | – | inhibition | -5.88% |
| O=C(Nc1ccc(Cl)cc1)Nc1cccc(-c2cn(Cc3ccc(Cl)cc3)nn2)c1 | CCK-8 | 50 µM | 72 h | viability | 101% |
| NCCC(=O)Nc1ccccc1/N=c1\cc(-c2ccc3nc(N)oc3c2)oc2cc(O)ccc12 | CCK-8 | 1 µM | – | inhibition | 23.2% |
| COc1ccc(NC(=O)Nc2ccc(-c3cn(Cc4cccc(Cl)c4)nn3)cc2)cc1 | CCK-8 | 50 µM | 72 h | viability | 91.2% |
| O=C(NCc1cn(Cc2ccc(Cl)cc2)nn1)Nc1ccccc1Br | CCK-8 | 50 µM | 72 h | viability | 86.1% |
| CCNc1nc2ccc(-c3c/c(=N\c4ccccc4NC(=O)CCN)c4ccccc4o3)cc2o1 | CCK-8 | 1 µM | – | inhibition | 14.1% |
| O=C(Nc1ccc(-c2cn(Cc3ccc(Br)cc3)nn2)cc1)Nc1ccccc1Br | CCK-8 | 50 µM | 72 h | viability | 89% |
| CCCCC(=O)Nc1ccc(-c2ccc3ncn(CC4CC4)c(=O)c3c2)cn1 | CCK-8 | – | 72 h | IC50 | 0.42 µM |
| O=C(Nc1ccccc1/N=c1\cc(-c2ccc3c(c2)OCO3)oc2ccccc12)N1CCOCC1 | CCK-8 | 1 µM | – | inhibition | 13.8% |
| CCCCC(=O)Nc1ccc(-c2ccc3ncn(CC#N)c(=O)c3c2)cn1 | CCK-8 | – | 72 h | IC50 | > 10 µM |
| COc1ccc(NC(=O)Nc2cccc(-c3cn(Cc4cccc(Cl)c4)nn3)c2)cc1 | CCK-8 | 20 µM | 72 h | viability | 141% |
| O=C(Nc1ccc(Cl)cc1)Nc1cccc(-c2cn(Cc3cccc(Cl)c3)nn2)c1 | CCK-8 | 50 µM | 72 h | viability | 166% |
| COc1ccc(NC(=O)NCc2cn(Cc3ccccc3C)nn2)cc1 | CCK-8 | 20 µM | 72 h | viability | 65.6% |
| CCCCCCCCCCCCCCCCCCOc1ccccc1CC(=O)OCC[N+]1(C)CCOCC1 | SRB | 10 µM | – | inhibition | 37.4% |
| O=C(NCc1cn(Cc2ccc(Br)cc2)nn1)Nc1ccc(Cl)cc1 | CCK-8 | 20 µM | 72 h | viability | 102% |

| Structure (SMILES) | technique | tested at | time | endpoint | result |
| --- | --- | --- | --- | --- | --- |
| O=C(Nc1ccccc1/N=c1\cc(-c2ccc3c(c2)OCCO3)oc2cc(F)ccc12)N1CCOCC1 | CCK-8 | 1 µM | – | inhibition | -4.17% |
| CCCCCCCCCCCCCCCCCCOc1ccccc1CC(=O)OCCC[N+](C)(C)C | SRB | 10 µM | – | inhibition | 45.8% |
| COc1ccc2oc(-c3ccc4nc(N)oc4c3)c/c(=N\c3ccccc3NC(=O)CCN)c2c1 | CCK-8 | 1 µM | – | inhibition | 39.1% |
| O=C(Nc1ccc(Cl)cc1)Nc1ccc(-c2cn(Cc3ccc(Br)cc3)nn2)cc1 | CCK-8 | 50 µM | 72 h | viability | 78.8% |
| CCCCC(=O)Nc1ccc(-c2ccc3ncn(CCC(C)C)c(=O)c3c2)cn1 | CCK-8 | – | 72 h | IC50 | 0.45 µM |
| O=C(Nc1cccc(-c2cn(Cc3ccc(Cl)cc3)nn2)c1)Nc1ccccc1Br | CCK-8 | 50 µM | 72 h | viability | 149% |
| COc1ccc(NC(=O)Nc2ccc(-c3cn(Cc4ccc(Cl)cc4)nn3)cc2)cc1 | CCK-8 | 20 µM | 72 h | viability | 102% |
| CCCn1cnc2ccc(-c3ccc(N4CCCC4=O)nc3)cc2c1=O | CCK-8 | – | 72 h | IC50 | > 10 µM |
| COc1ccc(NC(=O)NCc2cn(Cc3ccc(Br)cc3)nn2)cc1 | CCK-8 | 20 µM | 72 h | viability | 102% |
| CCCCCCCCCCCCCCCCCCOc1ccc(CC(=O)OCC[N+]2(C)CCCCC2)cc1 | SRB | 10 µM | – | inhibition | 11.1% |
| CCC(=O)NCc1ccc(-c2cnc(C3CN(C(=O)c4ccc(NC(=O)[C@@H]5CC(C)(C)CN5)s4)C3)s2)c2ccccc12 | – | – | 14 days | GI50 | 0.46 µM |
| COc1ccc(NC(=O)NCc2cn(Cc3ccc(Cl)cc3)nn2)cc1 | CCK-8 | 20 µM | 72 h | viability | 71.9% |
| CCCn1cnc2ccc(-c3ccc(NC(=O)c4ccccc4)nc3)cc2c1=O | CCK-8 | – | 72 h | IC50 | 0.12 µM |
| CCCC(=O)Nc1nc2cc(-c3ccc4ncn(Cc5ccccc5)c(=O)c4c3)ccc2s1 | MTT | – | 72 h | IC50 | 7.87 µM |
| NCCCC(=O)Nc1ccccc1/N=c1\cc(-c2ccc3c(c2)OCO3)oc2ccccc12 | CCK-8 | 1 µM | – | inhibition | -0.2% |
| CCCCCCCCCCCCCCCCCCOc1cccc(CC(=O)OCC[N+]2(C)CCOCC2)c1 | SRB | 10 µM | – | inhibition | 7.62% |
| COc1ccc(Cn2cnc3ccc(-c4ccc(NC(=O)c5ccccc5)nc4)cc3c2=O)cc1 | CCK-8 | – | 72 h | IC50 | > 10 µM |
| CCNC(=O)Nc1nc2cc(-c3ccc4ncn(Cc5ccccc5)c(=O)c4c3)ccc2s1 | MTT | – | 72 h | IC50 | 11 µM |
| CCCCCCCCCCCCCCCCCCOc1ccccc1CC(=O)OCC[N+]1(C)CCCC1 | SRB | 10 µM | – | inhibition | 77% |
| CCCCC(=O)Nc1ccc(-c2cnc3ncn(CCC)c(=O)c3c2)cn1 | CCK-8 | – | 72 h | IC50 | > 10 µM |
| O=C(Nc1ccc(Cl)cc1)Nc1cccc(-c2cn(Cc3cccc(Br)c3)nn2)c1 | CCK-8 | 20 µM | 72 h | viability | 123% |
| N#CSCCCCOc1ccc2c(-c3ccccc3)cc(=O)oc2c1 | SRB | – | – | GI50 | 36 µM |
